Experimental data from the RNAGym collection of RNA variant scans (doi:10.1002/anie.201605470).

B1: Osa-1-4 twister ribozyme (parent)
chain: CCGCCUAACACUGCCAAUGCCGGUCCCAAGCCCGGAUAAAAGUGGAGGGGGCGG

Variants of: B1
Assay: self-cleavage, relative activity (ratio to wild type); higher = more cleavage; co-transcriptional
Summary of the method: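 For each read, cleavage status was taken from whether upstream sequence was present. The reads came from an Oryza sativa twister ribozyme of 54 nucleotides, whose DNA template was synthesised with 97 % wild-type base and 1 % of each other base at the 48 positions downstream of the cleavage site. The template was transcribed in vitro at 37 °C for 2 h with co-transcriptional self-cleavage, and the RNA was reverse-transcribed using a template-switching oligonucleotide, PCR-amplified and deep-sequenced. Relative activity is the fraction cleaved normalised to wild type.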

In order of falling self-cleavage:
1. G22A U37A  1.06
2. G22A U37C  1.01
3. G22A U37G  1
4. G22U  0.93
5. G22U G50A  0.91
6. G22U U18A  0.84
7. G22U U18G  0.82
8. G22U G34U  0.79
9. G22U G50U  0.75
10. G22U U18C  0.68
11. G22A G51U  0.67
12. G22U G54C  0.64
13. G22U G54U  0.6
14. G22U G54A  0.58
15. U24C U37G  0.55
16. U24C  0.53
17. U24C U37C  0.51
18. U24C U37A  0.45
19. U24A  0.42
20. G22U G34C  0.4
21. G22U G51U  0.38
22. G22A U24A  0.36
23. G22C G50A  0.34
24. G22A U43A  0.3
25. G22U G50C  0.3
26. G23A G44C  0.27
27. G22A G51A  0.2
28. G22U G34A  0.19
29. G23U U37G  0.19
30. G22C  0.19
31. G23A G44U  0.18
32. G22A U43C  0.18
33. G22C U18G  0.17
34. G23U U37C  0.16
35. G22A U24C  0.16
36. G23A G44A  0.15
37. G23A G53A  0.15
38. G23U U37A  0.14
39. G22C U18A  0.14
40. G23C U18C  0.14
41. G22A G51C  0.14
42. G23A G35A  0.14
43. G22U U12A  0.13
44. G22U U24A  0.13
45. G22A U24G  0.13
46. G23A G35U  0.13
47. G22C G50U  0.11
48. G23A G53U  0.11
49. G22U G45A  0.11
50. G22U U12C  0.1
51. G23A U12A  0.1
52. G22U G51A  0.1
53. G22A U43G  0.1
54. G22C U18C  0.1
55. G23A U43A  0.1
56. G23A U24A  0.09
57. G23A U43G  0.09
58. G23A U43C  0.09
59. G23A U12C  0.08
60. U24C U43A  0.08
61. G22U G51C  0.08
62. G22U G23A  0.08
63. G23A G35C  0.08
64. G23A U12G  0.07
65. G23C U37C  0.07
66. G22U G49A  0.07
67. G23U U43G  0.07
68. G22U G47A  0.07
69. G22U G47U  0.07
70. G22U U24G  0.07
71. U24A U43C  0.07
72. U24A U43A  0.07
73. G22U G23U  0.07
74. G23C G54A  0.06
75. G23C G54U  0.06
76. G22C G23A  0.06
77. G23C G34A  0.06
78. U24C U43C  0.06
79. G23A G53C  0.06
80. G23A G48C  0.06
81. G22U U24C  0.06
82. G23C U18G  0.06
83. G23C U18A  0.06
84. G22U G45U  0.06
85. G23A G49U  0.06
86. G23A G49A  0.06
87. G23C G35C  0.06
88. G22C G50C  0.05
89. G22C G34A  0.05
90. G22C G34C  0.05
91. G22C G34U  0.05
92. G22U U12G  0.05
93. G23C G54C  0.05
94. U24C U43G  0.05
95. G23C U37G  0.05
96. G22U G49U  0.05
97. G22U G49C  0.05
98. G23A U24C  0.05
99. G23A G48U  0.05
100. G23A G48A  0.05
101. G22U G47C  0.05
102. G23U G34U  0.05
103. G23C G42A  0.05
104. G23C G42C  0.05
105. U24A U43G  0.05
106. G23A G49C  0.05
107. G23C G34U  0.04
108. G23C G34C  0.04
109. G23U G45A  0.04
110. G23C U37A  0.04
111. G22C U24A  0.04
112. G23U U43A  0.04
113. G23U U43C  0.04
114. G23C G44A  0.04
115. G23C G44C  0.04
116. G23C G44U  0.04
117. G23U G34A  0.04
118. G23U G34C  0.04
119. G23U U24A  0.04
120. G22U G45C  0.04
121. G23A G30C  0.04
122. G23A G30U  0.04
123. G23A G30A  0.04
124. G22U G23C  0.04
125. G23C G35A  0.04
126. G23C G35U  0.04
127. G22C G42C  0.04
128. G22C G35U  0.04
129. G22C G51U  0.04
130. G22C G51A  0.04
131. G23U G30C  0.03
132. G23C G47C  0.03
133. G23C G47A  0.03
134. G23C G47U  0.03
135. G22C G23U  0.03
136. G22C G45A  0.03
137. G22C G45U  0.03
138. G23U G45U  0.03
139. G23U G45C  0.03
140. G22C G49U  0.03
141. G22C G49C  0.03
142. G22C G49A  0.03
143. G22C U24G  0.03
144. G22C U24C  0.03
145. U24G  0.03
146. G23U U24C  0.03
147. G23C G49A  0.03
148. G23C G49U  0.03
149. G22C G42A  0.03
150. G22C G35A  0.03
151. G22C G35C  0.03
152. G22C G51C  0.03
153. G23U G30U  0.02
154. G23U G30A  0.02
155. G23C G48U  0.02
156. G23C G48A  0.02
157. G23C G48C  0.02
158. G22C G23C  0.02
159. G22C G45C  0.02
160. G23A U24G  0.02
161. G22C G48A  0.02
162. G22C G48U  0.02
163. G22C G48C  0.02
164. G23U U24G  0.02
165. G23C G42U  0.02
166. G23C G49C  0.02
167. G22C G42U  0.02
